Data published in ChEMBL document CHEMBL3804810, “A structural insight into the P1S1 binding mode of diaminoethylphosphonic and phosphinic acids, selective inhibitors of alanine aminopeptidases” (Eur J Med Chem, 2016).
The source made the active and inactive calls. The rule behind the calls is not given here.

Experiments:
[1] = target: T1, Cytosol aminopeptidase (Sus scrofa, UniProt P28839); assay: Inhibition of porcine kidney leucine aminopeptidase M17 using Leu-AMC as substrate preincubated for 30 to 60 mins followed by substrate addition measured for 15 mins by spectrofluorimetric analysis
T1 sequence (P28839 whole entry): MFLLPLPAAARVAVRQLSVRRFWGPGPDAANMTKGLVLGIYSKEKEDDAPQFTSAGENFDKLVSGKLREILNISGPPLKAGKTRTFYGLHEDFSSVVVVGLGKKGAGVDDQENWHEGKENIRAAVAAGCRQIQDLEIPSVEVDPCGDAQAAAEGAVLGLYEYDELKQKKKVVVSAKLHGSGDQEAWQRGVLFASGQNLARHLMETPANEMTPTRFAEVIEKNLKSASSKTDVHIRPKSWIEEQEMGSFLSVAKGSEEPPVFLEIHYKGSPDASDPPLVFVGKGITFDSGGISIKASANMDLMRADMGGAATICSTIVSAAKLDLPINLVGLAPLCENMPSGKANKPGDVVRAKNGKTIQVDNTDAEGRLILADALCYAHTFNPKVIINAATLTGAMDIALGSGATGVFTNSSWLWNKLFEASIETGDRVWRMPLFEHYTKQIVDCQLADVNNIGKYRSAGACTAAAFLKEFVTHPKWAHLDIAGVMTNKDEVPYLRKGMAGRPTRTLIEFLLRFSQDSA
Procedure, shortened: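 Inhibitor concentrations were tested up to 800 μM against the porcine kidney enzyme. Values are reported as inhibition constants (Ki).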

[2] = target: T1, Cytosol aminopeptidase; assay: Inhibition of porcine kidney leucine aminopeptidase M17 using L-leucine p-nitro-anilide as substrate by spectrophotometric analysis
[3] = Inhibition of recombinant Neisseria meningitidis N-terminal His6-tagged alanyl aminopeptidase M1 expressed in Escherichia coli BL21 cells using Ala-AMC as substrate preincubated for 30 to 60 mins followed by substrate addition measured for 15 mins by spectrofluorimetric analysis
[4] = target: T2, Cytosol aminopeptidase (Sus scrofa) (UniProt P28839); assay: Inhibition of porcine kidney leucine aminopeptidase M17 using Leu-AMC as substrate up to 0.8 mM preincubated for 30 to 60 mins followed by substrate addition measured for 15 mins by spectrofluorimetric analysis
T2 sequence (whole entry): T1 sequence (P28839 whole entry)

Row | SMILES | Ki [1] [µM] | further results
1 | CCCNCC(N)P(=O)(O)CC(Cc1ccccc1)C(=O)O (stereo not drawn) | 21 | 
2 | CC(C)(C)c1ccc(CNCC(N)P(=O)(O)O)cc1 (stereo not drawn) | 71.1 | 
3 | CC(NCC(N)P(=O)(O)O)c1ccccc1 (stereo not drawn) |  | Ki [2]: 600 µM
4 | NC(CNCC1CCNCC1)P(=O)(O)O (stereo not drawn) | 68.4 | 
5 | NC(CNCCN1CCNCC1)P(=O)(O)O (stereo not drawn) | 55.8 | 
6 | NC(CNC1CCCCCC1)P(=O)(O)CC(Cc1ccccc1)C(=O)O (stereo not drawn) | 23.8 | 
7 | NCCNCC(N)P(=O)(O)O (stereo not drawn) | 289 | 
8 | NC(CNCc1ccccc1)P(=O)(O)O (stereo not drawn) |  | Ki [2]: 350 µM
9 | COc1ccc(CNCC(N)P(=O)(O)O)cc1 (stereo not drawn) | 26.2 | 
10 | NCC(N)P(=O)(O)CC(Cc1ccccc1)C(=O)O (stereo not drawn) | 64.4 | 
11 | NC(CNC1CCCCC1)P(=O)(O)CC(Cc1ccccc1)C(=O)O (stereo not drawn) | 28.3 | 
12 | Nc1ccc(CNCC(N)P(=O)(O)O)cc1 (stereo not drawn) | 7.02 | 
13 | CN(C)CCNCC(N)P(=O)(O)O (stereo not drawn) | 72.6 | Ki [3]: 26 µM
14 | COc1ccc(CCNCC(N)P(=O)(O)O)cc1 (stereo not drawn) | 19.5 | 
15 | NCC(N)P(=O)(O)O (stereo not drawn) |  | Ki [3]: 0.589 µM
16 | NC(CNCC1CCCO1)P(=O)(O)O (stereo not drawn) | 69.1 | 
17 | NC1CCCCC1NCC(N)P(=O)(O)O (stereo not drawn) | 240 | 
18 | COc1ccc(CCNCC(N)P(=O)(O)CC(Cc2ccccc2)C(=O)O)cc1 (stereo not drawn) | 21.1 | 
19 | NC(CN1CCOCC1)P(=O)(O)O (stereo not drawn) |  | inhibition [4]: inactive
20 | NC(CCC1CCCCC1)P(=O)(O)O (stereo not drawn) | 0.21 | 
21 | NC(CN1CCCCC1)P(=O)(O)O (stereo not drawn) |  | Ki [2]: 1410 µM
22 | NC(CNC1CCCCCC1)P(=O)(O)O (stereo not drawn) | 20.8 | 
23 | NC(CNCCc1ccccc1)P(=O)(O)O (stereo not drawn) | 108 | 
24 | CC(C)CNCC(N)P(=O)(O)CC(Cc1ccccc1)C(=O)O (stereo not drawn) | 15.2 | 
25 | NCc1ccc(CNCC(N)P(=O)(O)O)cc1 (stereo not drawn) | 26.5 | 
26 | CCCCCCNCC(N)P(=O)(O)O (stereo not drawn) | 119 | 
27 | CNCC(N)P(=O)(O)O (stereo not drawn) |  | Ki [3]: 29.6 µM
